Measured values reported in ChEMBL document CHEMBL4261561, “Thiosemicarbazone-based selective proliferation inactivators inhibit gastric cancer cell growth, invasion, and migration” (Medchemcomm, 2017).

Key:
[1] = test system: MGC-803; test: Antiproliferative activity against human MGC803 cells after 72 hrs by MTT assay; format: functional, cell-based; details: MGC-803, 72 h
Procedure, shortened: (§1)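 Exponentially growing cells were seeded at about 3×10^3 per well and left 24 h, then given fresh medium with a range of compound concentrations for 72 h. MTT solution (5 mg/mL) was added for another 4 h. Medium was removed, formazan was dissolved in DMSO, and absorbance was read at 570 nm. IC50 was derived statistically.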

[2] = test system: MCF7; test: Antiproliferative activity against human MCF7 cells after 72 hrs by MTT assay; format: functional, cell-based; details: MCF7, 72 h; procedure, shortened: as §1
[3] = test system: SMMC-7721; test: Antiproliferative activity against human SMMC7721 cells after 72 hrs by MTT assay; format: functional, cell-based; details: SMMC-7721, 72 h; procedure, shortened: as §1
[4] = test system: GES1; test: Cytotoxicity against human GES-1 cells after 72 hrs by MTT assay; format: cell-based; details: GES1, 72 h; procedure, shortened: as §1

SMILES | IC50 [1] [µM] | IC50 [2] [µM] | IC50 [3] [µM] | IC50 [4] [µM]
C/C(=N\NC(=S)N1CCOCC1)c1ccccc1 | 32.6 | 44.6 | > 64 | –
C/C(=N\NC(=S)N1CCOCC1)c1cc(Cl)ccc1O | 3.06 | 29.2 | > 64 | –
C/C(=N\NC(=S)N1CCN(C(=O)OC(C)(C)C)CC1)c1cc(Cl)ccc1O | 58.4 | > 64 | > 64 | –
COc1ccc(/C=N/NC(=S)N2CCOCC2)c(O)c1 | 56.1 | > 64 | 38.3 | –
C/C(=N\NC(=S)N1CCOCC1)c1ccc(O)cc1 | > 64 | > 64 | > 64 | –
C/C(=N\NC(=S)N1CCOCC1)c1cccc(O)c1 | > 64 | > 64 | > 64 | –
C/C(=N\NC(=S)N1CCOCC1)c1ccccc1O | 11.2 | 49.2 | > 64 | –
Oc1c(Br)cc(Br)cc1/C=N/NC(=S)N1CCOCC1 | 20.4 | > 64 | 32.6 | –
NC(=S)N/N=C/c1ncccc1N [TRIAPINE] | 9.68 | 18.9 | 42.8 | 5.4
